Results gathered from unrelated publications.
Lines come from different studies, so protocols differ.
Target: cGMP-dependent protein kinase 1 (PRKG1, Homo sapiens, UniProt Q13976)
Sequence (Q13976 1-671, as in one of the studies): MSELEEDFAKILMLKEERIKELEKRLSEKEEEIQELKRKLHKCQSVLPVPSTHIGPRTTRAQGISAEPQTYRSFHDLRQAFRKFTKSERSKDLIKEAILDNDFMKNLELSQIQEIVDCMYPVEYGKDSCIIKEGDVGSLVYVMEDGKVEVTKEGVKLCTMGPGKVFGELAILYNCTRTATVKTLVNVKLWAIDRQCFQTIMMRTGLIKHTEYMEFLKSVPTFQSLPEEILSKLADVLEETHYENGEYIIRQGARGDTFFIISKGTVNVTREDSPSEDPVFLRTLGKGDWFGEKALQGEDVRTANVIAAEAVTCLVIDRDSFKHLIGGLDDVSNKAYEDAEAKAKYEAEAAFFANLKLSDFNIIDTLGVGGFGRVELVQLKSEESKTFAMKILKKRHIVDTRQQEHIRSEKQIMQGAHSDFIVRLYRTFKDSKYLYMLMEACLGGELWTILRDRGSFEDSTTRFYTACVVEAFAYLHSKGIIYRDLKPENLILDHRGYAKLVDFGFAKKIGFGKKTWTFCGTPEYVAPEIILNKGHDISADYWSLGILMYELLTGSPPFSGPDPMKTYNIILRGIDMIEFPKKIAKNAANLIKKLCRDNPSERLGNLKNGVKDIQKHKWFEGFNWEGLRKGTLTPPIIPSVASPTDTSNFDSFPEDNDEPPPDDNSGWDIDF

N#CC1(c2ccccn2)CCN(Cc2cc(C(=O)O)c(=O)n3ccccc23)CC1
remaining binding (cell-free assay, competition with immobilised ligand; 1 µM): 98%

C#Cc1n[nH]c2c(-c3cn([C@@H](C)c4ccccn4)c(=O)[nH]c3=O)cc(F)cc12
inhibition (enzyme activity, inhibitor; 0.1 µM): 0.5%

COc1cc(Nc2ncc(F)c(Nc3ccc4c(n3)NC(=O)C(C)(C)O4)n2)cc(OC)c1OC
inhibition (binding; 10 µM): 0%

Nc1ncc(-c2nc(N3CCOCC3)nc(N3CCOCC3)n2)c(C(F)F)n1
remaining binding (binding, competition with immobilised ligand; 10 µM): 79%

Cc1nn(C)cc1-c1nc2c(N3CCN(Cc4ccc(Cl)cc4)CC3)c(Cl)cnc2[nH]1
remaining binding (binding, competition with immobilised ligand; 1 µM): 100%

COc1ncccc1-c1cnn2ccc(N3CCN(C(=O)OC(C)C)CC3)nc12
remaining binding (binding, competition with immobilised ligand; 1 µM): 100%

Cn1cc(-c2cc(F)cc(N3CCn4c(cc5c4CCCC5)C3=O)c2CO)cc(Nc2ccc(N3CCN(C4COC4)CC3)cn2)c1=O
inhibition (enzyme activity, inhibitor; 0.1 µM): 8%

C#Cc1n[nH]c2c(-c3cn([C@@H](C)c4ccccc4)c(=O)[nH]c3=O)cc(F)cc12
inhibition (enzyme activity, inhibitor; 0.1 µM): 5.1%

CN1CCC(c2cc(-c3ccncc3)c(-c3ccc(F)cc3)[nH]2)CC1
inhibition (enzyme activity, inhibitor; 10 µM): 9%

Cn1cc(-c2cccc(N3CCc4c(sc5c4CC(C)(C)C5)C3=O)c2CO)cc(Nc2ccncn2)c1=O
inhibition (enzyme activity, inhibitor; 1 µM): 4%

Cn1cncc1[C@](O)(COc1ccc(C#N)cc1-c1ccc(OC(F)(F)F)cc1)c1ccc(C#N)cc1
remaining binding (cell-free assay, competition with immobilised ligand; 1 µM): 91%
